How the values were obtained:
[1] = Cytotoxicity against HUVEC; format: cell-based; details: human, HUVEC cells; read-out: ED50 (the source's name)
[2] = Cytotoxicity against human telomerase reverse transcriptase expressing human RPE1 cells; format: functional, TERT-RPE1; details: for EC50: Homo sapiens, RPE-1, read-out: ED50 (the source's name)
Lu1 = assay: Cytotoxicity against human Lu1 cells; format: functional; details: for EC50: Homo sapiens, Lu1, read-out: ED50 (the source's name)
Procedure, shortened: (§1)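 Cytotoxicity was tested on a panel of human cancer cell lines following established protocols, with ED50 as the read-out. Extracts, fractions and isolates from twigs and leaves were run the same way.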

LNCaP = assay: Cytotoxicity against human LNCAP cells; format: functional; details: for EC50: Homo sapiens, LNCaP, read-out: ED50 (the source's name); procedure, shortened: as §1
KB = assay: Cytotoxicity against human KB cells; format: functional; details: for EC50: Homo sapiens, KB, read-out: ED50 (the source's name); procedure, shortened: as §1
Col2 = assay: Cytotoxicity against human Col2 cells; format: functional, cell-based; procedure, shortened: as §1
[3] = read-out: ED50 (the source's name)

For `O=C1C[C@@H](c2ccc(O)cc2)Oc2cc(O)cc(O)c21` [NARINGENIN], the CC50 [1] was > 1000 nM, the ED50 [2] was > 1000 nM and the ED50 (Lu1) was > 1000 nM. The ED50 (LNCaP) was > 1000 nM, the ED50 (KB) was > 1000 nM and the EC50 (Col2; read-out: EC50) was > 1000 nM.

With `CC(C)=CC[C@@H](O)[C@@H](C)[C@H]1CC[C@H]2C3=CCC4[C@@H](O)[C@@H](O)CC[C@]4(C)[C@H]3CC[C@]12C` (stereo partly drawn) the CC50 [1] was > 1000 nM, the ED50 [2] was > 1000 nM and the ED50 (Lu1) was > 1000 nM. The ED50 (LNCaP) was > 1000 nM, the ED50 (KB) was > 1000 nM and the EC50 (Col2; read-out: EC50) was > 1000 nM.

With `C=C(C)[C@@H]1CC[C@]2(C)[C@H](CC[C@@H]3[C@@H]([C@@](C)(O)C/C=C/C(C)(C)O)CC[C@]32C)[C@@]1(C)CCC(=O)OC` the CC50 [1] was > 1000 nM, the ED50 [2] was > 1000 nM and the ED50 (Lu1) was > 1000 nM. The ED50 (LNCaP) was > 1000 nM, the ED50 (KB) was > 1000 nM and the EC50 (Col2; read-out: EC50) was > 1000 nM.

Molecule `COc1ccc([C@@]23Oc4cc(OC)cc(OC)c4[C@]2(O)[C@H](OC(C)=O)C[C@H]3c2ccccc2)cc1` has a CC50 [1] of 231 nM, an EC50 [2] of 210 nM and an EC50 (Lu1) of 210 nM. For the same molecule, the EC50 (LNCaP) was 273 nM, the EC50 (KB) was 147 nM and the EC50 (Col2; [3]) was 189 nM.

With `COc1ccc(-c2oc3cc(OC)cc(O)c3c(=O)c2OC)cc1` the CC50 [1] was > 1000 nM, the ED50 [2] was > 1000 nM and the ED50 (Lu1) was > 1000 nM. The ED50 (LNCaP) was > 1000 nM, the ED50 (KB) was > 1000 nM and the EC50 (Col2; read-out: EC50) was > 1000 nM.

`COc1ccc([C@@]23Oc4cc(OC)cc(OC)c4[C@]2(O)[C@H](O)[C@H](C(=O)O)[C@H]3c2ccccc2)cc1` [ROCAGLOIC ACID] showed a CC50 [1] of 209 nM, an EC50 [2] of 209 nM and an EC50 (Lu1) of 63 nM. It also gave an EC50 (LNCaP) of 104 nM, an EC50 (KB) of 204 nM and an EC50 (Col2; [3]) of 209 nM.

In the case of `CC(=O)O[C@H]1C(=O)[C@@]2(C)[C@H]([C@H](OC(=O)c3ccccc3)[C@]3(O)C[C@H](OC(=O)[C@H](O)[C@@H](NC(=O)c4ccccc4)c4ccccc4)C(C)=C1C3(C)C)[C@]1(OC(C)=O)CO[C@@H]1C[C@@H]2O` [PACLITAXEL], the CC50 [1] is reported as 105 nM, the EC50 [2] is reported as 23 nM and the EC50 (Lu1) is reported as 2 nM. The EC50 (LNCaP) was 5 nM, the EC50 (KB) was 0.4 nM and the EC50 (Col2; [3]) was 46 nM.

`CC[C@@]1(O)C(=O)OCc2c1cc1n(c2=O)Cc2cc3ccccc3nc2-1` [CAMPTOTHECIN] showed a CC50 [1] of 258 nM, an EC50 [2] of 230 nM and an EC50 (Lu1) of 29 nM. It also gave an EC50 (LNCaP) of 28 nM, an EC50 (KB) of 22 nM and an EC50 (Col2; [3]) of 57 nM.

With `CC(C)(O)[C@@H]1CC[C@@](C)([C@H]2CC[C@]3(C)[C@@H]2CC[C@@H]2[C@@]4(C)CCC(=O)C(C)(C)[C@@H]4CC[C@]23C)O1` [CABRALEONE] the CC50 [1] was > 1000 nM, the ED50 [2] was > 1000 nM and the ED50 (Lu1) was > 1000 nM. For the same molecule, the ED50 (LNCaP) was > 1000 nM, the ED50 (KB) was > 1000 nM and the EC50 (Col2; read-out: EC50) was > 1000 nM.

For `O=C1C[C@@H](c2ccc(O)c(O)c2)Oc2cc(O)cc(O)c21` [ERIODICTYOL], the CC50 [1] was > 1000 nM, the ED50 [2] was > 1000 nM and the ED50 (Lu1) was > 1000 nM. For the same molecule, the ED50 (LNCaP) was > 1000 nM, the ED50 (KB) was > 1000 nM and the EC50 (Col2; read-out: EC50) was > 1000 nM.

For `C=C(C)[C@@H]1CC[C@]2(C)[C@H](CC[C@@H]3[C@@H]([C@]4(C)CC[C@H](C(C)(C)O)O4)CC[C@]32C)[C@@]1(C)CCC(=O)O` [SHOREIC ACID], the CC50 [1] was > 1000 nM, the ED50 [2] was > 1000 nM and the ED50 (Lu1) was > 1000 nM. The ED50 (LNCaP) was > 1000 nM, the ED50 (KB) was > 1000 nM and the EC50 (Col2; read-out: EC50) was > 1000 nM.

For `C=C(C)[C@@H]1CC[C@]2(C)[C@H](CC[C@@H]3[C@@H]([C@@](C)(O)C/C=C/C(C)(C)O)CC[C@]32C)[C@@]1(C)CCC(=O)O`, the CC50 [1] was > 1000 nM, the ED50 [2] was > 1000 nM and the ED50 (Lu1) was > 1000 nM. For the same molecule, the ED50 (LNCaP) was > 1000 nM, the ED50 (KB) was > 1000 nM and the EC50 (Col2; read-out: EC50) was > 1000 nM.

For `COC(=O)[C@H]1[C@@H](O)[C@@]2(O)c3c(OC)cc(OC)cc3O[C@@]2(c2ccc(OC)cc2)[C@@H]1c1ccccc1` [AGLAFOLIN], the CC50 [1] was 203 nM, the EC50 [2] was 183 nM and the EC50 (Lu1) was 163 nM. The EC50 (LNCaP) was 325 nM, the EC50 (KB) was 142 nM and the EC50 (Col2; [3]) was 243 nM.

Source: ChEMBL document CHEMBL1146492, “Cytotoxic constituents of the twigs and leaves of Aglaia rubiginosa” (J Nat Prod, 2004)
